In assay [1] the test system is L1210. The experiment in a line: Compound was evaluated for its impact on spermidine levels after 48 hr at concentration 10 uM. In kind it is functional, Mus musculus. An outline of the steps:
(§1)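 L1210 suspension cultures were grown in RPMI-1640 with 10% NuSerum, 2% HEPES-MOPS and 1 mM aminoguanidine (37 °C, 5% CO2). Log-phase cells were treated for 48 h, then washed twice in cold RPMI-1640 and pelleted. Pellets were extracted with 0.6 N perchloric acid, and supernatants were held at −20 °C until HPLC. Polyamine levels are given as % of untreated controls.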

The subject of assay [2] is L1210. As to the kind of experiment: In vitro inhibition of L1210 growth after 48 hours. In kind it is functional, cell-based. To be noted: Mus musculus, L1210, 48 h. An outline of the steps: (§2)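 Log-phase L1210 cultures (0.5–1.0 × 10^5 cells/mL) treated with analogue diluted in sterile water and filter-sterilized. After 48 h, cells were reseeded and grown a further 48 h for the 96 h point. Cells counted by Coulter counter. % growth = (treated − inoculum)/(untreated − inoculum) × 100.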

For assay [3], the system named is L1210. The experiment in a line: Compound was evaluated for its impact on spermidine levels after 48 hr at concentration 100 uM. In kind it is functional, Mus musculus.
For assay [4], the target named is T1, S-adenosylmethionine decarboxylase proenzyme 1 (Mus musculus) (UniProt P0DMN7).
T1 sequence (whole entry): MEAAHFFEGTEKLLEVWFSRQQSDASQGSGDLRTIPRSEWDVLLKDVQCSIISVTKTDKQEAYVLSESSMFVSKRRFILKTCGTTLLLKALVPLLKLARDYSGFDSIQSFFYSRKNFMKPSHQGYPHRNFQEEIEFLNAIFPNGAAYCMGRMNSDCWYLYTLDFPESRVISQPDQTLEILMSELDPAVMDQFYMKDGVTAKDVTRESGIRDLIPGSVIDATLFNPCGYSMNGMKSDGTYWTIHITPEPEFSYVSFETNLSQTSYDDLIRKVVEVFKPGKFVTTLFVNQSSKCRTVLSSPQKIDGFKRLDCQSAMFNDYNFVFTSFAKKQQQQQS
The experiment in a line: Inhibition of S-Adenosyl-methionine decarboxylase (AdoMetDC) activity. In kind it is functional. Set-up: concentration or dose not given beside the values.

The subject of assay [5] is L1210. The experiment in a line: In vitro inhibition of L1210 growth after 96 hours. The format is functional, cell-based. To be noted: Mus musculus, L1210, 96 h. In a few lines: as §2
The test system of assay [6] is L1210. As to the kind of experiment: Inhibition of radiolabeled spermidine uptake into L1210 cells in vitro. In kind it is functional, cell-based, Mus musculus.
In assay [7] the test system is L1210. As to the kind of experiment: Compound was evaluated for its impact on putrescine (Put) levels after 48 hr at concentration 10 uM. The format is functional, Mus musculus. In a few lines:
as §1

For assay [8], the system named is L1210. As to the kind of experiment: Compound was evaluated for its impact on putrescine (Put) levels after 48 hr at concentration 100 uM. The format is functional, Mus musculus.
For assay [9], the system named is L1210. The experiment in a line: Compound level in L1210 cells after 48 hours of incubation at initial concentration of 100 uM is expressed as nmol/10e6 cells. The format is functional, Mus musculus. Set-up: unit: nmol/10^6 cells.
Assay [10] relates to L1210. The experiment in a line: Compound level in L1210 cells after 48 hours of incubation at initial concentration of 500 uM is expressed as nmol/10e6 cells. The format is functional, Mus musculus. Set-up: unit: nmol/10^6 cells.
Assay [11] addresses Spermidine/spermine N(1)-acetyltransferase (SAT) (Mus musculus) (UniProt Q6P8J2+P48026). The experiment in a line: […] spermidine/spermine N1-Acetyltransferase (SSAT) activity. In kind it is functional. Set-up: concentration or dose not given beside the values.
For assay [12], the system named is L1210. As to the kind of experiment: Compound was evaluated for its impact on spermine levels after 48 hr at concentration 100 uM. The format is functional, Mus musculus.
Assay [13] deals with T2, Ornithine decarboxylase (Mus musculus) (UniProt P00860).
T2 sequence (whole entry): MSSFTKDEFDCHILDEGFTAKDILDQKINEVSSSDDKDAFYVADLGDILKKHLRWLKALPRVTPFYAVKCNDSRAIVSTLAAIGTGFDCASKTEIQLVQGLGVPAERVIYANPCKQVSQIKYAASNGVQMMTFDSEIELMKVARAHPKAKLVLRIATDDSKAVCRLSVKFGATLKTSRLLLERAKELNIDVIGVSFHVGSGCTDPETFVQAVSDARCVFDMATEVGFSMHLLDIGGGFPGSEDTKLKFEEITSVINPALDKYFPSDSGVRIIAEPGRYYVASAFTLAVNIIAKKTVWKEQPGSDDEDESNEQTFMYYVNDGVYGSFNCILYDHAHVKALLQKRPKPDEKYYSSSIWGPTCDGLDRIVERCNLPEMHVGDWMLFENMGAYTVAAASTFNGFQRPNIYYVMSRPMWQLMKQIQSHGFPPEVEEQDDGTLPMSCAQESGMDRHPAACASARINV
The experiment in a line: Effect of compound on ornithine decarboxylase (ODC) activity expressed as percent of untreated control for ODC (1 uM at 4 h(or 48h)). An outline of the steps:
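L1210 cells exposed to 1 μM analogue for 4 h, or for 48 h in some cases. ODC activity measured as 14CO2 released from [14C]carboxyl-labeled L-ornithine and expressed as % of untreated control.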

In assay [14] the test system is L1210. As to the kind of experiment: Compound was evaluated for its impact on spermine […] levels after 48 hr at concentration 10 uM. In kind it is functional, Mus musculus. An outline of the steps: as §1
Assay [15] deals with L1210. The experiment in a line: Compound was evaluated for its impact on spermidine levels after 48 hr at concentration 1.5 uM. In kind it is functional, Mus musculus. In a few lines: as §1
Assay [16] deals with L1210. As to the kind of experiment: Compound was evaluated for its impact on spermine levels after 48 hr at concentration 1.5 uM. In kind it is functional, Mus musculus. An outline of the steps: (§3)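 Murine L1210 leukemia cells in log-phase suspension (RPMI-1640, 10% NuSerum, 2% HEPES-MOPS, 1 mM aminoguanidine, 37 °C, 5% CO2) exposed to analogue for 48 h. Cells washed twice in cold RPMI-1640, extracted with 0.6 N perchloric acid, and polyamines quantified by HPLC. Spermine is reported as % of untreated control.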

The test system of assay [17] is L1210. The experiment in a line: Compound was evaluated for its impact on spermidine levels after 48 hr at concentration 0.3 uM. In kind it is functional, Mus musculus. An outline of the steps: as §1
For assay [18], the system named is L1210. As to the kind of experiment: Compound level in L1210 cells after 48 hours of incubation at initial concentration of 0.3 uM is expressed as nmol/10e6 cells. The format is functional, Mus musculus. An outline of the steps:
(§4)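 Murine L1210 leukemia cells were kept in logarithmic growth as a suspension in RPMI-1640 with 10% NuSerum, 2% HEPES-MOPS buffer and 1 mM aminoguanidine, at 37 °C under 5% CO2. Log-phase cells were exposed to the analogue for 48 h. Intracellular analogue content is reported per 10^6 cells.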

Assay [19] relates to L1210. As to the kind of experiment: Compound was evaluated for its impact on putrescine (Put) levels after 48 hr at concentration 0.3 uM. In kind it is functional, Mus musculus. In a few lines:
as §1

In assay [20] the target is T2, Ornithine decarboxylase (Mus musculus). The experiment in a line: Inhibition of ornithine decarboxylase (ODC) activity. The format is functional. Set-up: concentration or dose not given beside the values.
Assay [21] relates to L1210. As to the kind of experiment: Compound was evaluated for its impact on spermine levels after 48 hr at concentration 0.3 uM. In kind it is functional, Mus musculus. In a few lines: as §1
For assay [22], the system named is L1210. The experiment in a line: Compound was evaluated for its impact on putrescine (Put) levels after 48 hr at concentration 1.5 uM. In kind it is functional, Mus musculus. An outline of the steps:
as §1

The subject of assay [23] is L1210. The experiment in a line: Compound level in L1210 cells after 48 hours of incubation at initial concentration of 1.5 uM is expressed as nmol/10e6 cells. In kind it is functional, Mus musculus. In a few lines: as §4
Assay [24] concerns L1210. As to the kind of experiment: Compound was evaluated for its impact on putrescine (Put) levels after 48 hr at concentration 0.4 uM. In kind it is functional, Mus musculus. An outline of the steps:
as §1

For assay [25], the system named is L1210. As to the kind of experiment: Compound was evaluated for its impact on spermidine levels after 48 hr at concentration 2 uM. The format is functional, Mus musculus. An outline of the steps:
as §1

Assay [26] concerns L1210. The experiment in a line: Compound was evaluated for its impact on putrescine (Put) levels after 48 hr at concentration 2 uM. The format is functional, Mus musculus. An outline of the steps:
as §1

The subject of assay [27] is L1210. As to the kind of experiment: Compound was evaluated for its impact on spermidine levels after 48 hr at concentration 0.4 uM. In kind it is functional, Mus musculus. An outline of the steps:
as §1

In assay [28] the test system is L1210. As to the kind of experiment: Compound was evaluated for its impact on spermine levels after 48 hr at concentration 0.4 uM. In kind it is functional, Mus musculus. In a few lines:
as §3

Assay [29] deals with L1210. The experiment in a line: Compound was evaluated for its impact on spermine levels after 48 hr at concentration 2 uM. The format is functional, Mus musculus. In a few lines: as §3
For assay [30], the system named is L1210. The experiment in a line: Compound was evaluated for its impact on spermine levels after 48 hr at concentration 10 uM. The format is functional, Mus musculus. An outline of the steps: as §3

Some results are limits rather than exact numbers.

Spermidine/spermine N(1)-acetyltransferase (SAT) (Mus musculus), sequence (P48026 whole entry, looked up): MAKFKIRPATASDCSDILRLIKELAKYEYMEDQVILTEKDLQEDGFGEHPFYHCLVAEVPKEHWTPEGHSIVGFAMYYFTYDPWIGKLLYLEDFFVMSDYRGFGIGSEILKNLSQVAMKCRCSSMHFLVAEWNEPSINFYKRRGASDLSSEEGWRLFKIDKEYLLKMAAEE
Spermidine/spermine N(1)-acetyltransferase (SAT) (Mus musculus), sequence (Q6P8J2 whole entry, looked up): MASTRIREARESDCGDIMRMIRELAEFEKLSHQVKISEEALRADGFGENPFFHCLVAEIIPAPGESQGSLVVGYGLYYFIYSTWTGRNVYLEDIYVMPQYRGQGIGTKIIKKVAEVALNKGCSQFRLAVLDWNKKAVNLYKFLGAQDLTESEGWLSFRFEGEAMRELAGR

A word on the IC50: it is the point on the concentration scale where inhibition reaches its midpoint. By Ki is commonly meant a dissociation constant, usually derived from enzyme kinetics or from competition with a known ligand. In the case of `CCNCCCNCCCNCCCNCC` [BIS(ETHYL)NORSPERMINE], the Polyamine in assay [1] came out at 14%; in assay [3], 6%; in assay [7], 30%; in assay [8], 0%; in assay [12] it was 30%; in assay [14], 31%. Also, the IC50 is over 100000 nM in [2] and 2000 nM in [5]. Further, the Activity amounted to 42% in assay [4]; 2.44 in assay [9]; 1.59 in assay [10]; 1500% in [11]; 10% in assay [13]. For the same molecule, in assay [6], the Ki was 17000 nM.

Turning to `CCNCCCCNCCCCNCCCNCC`, the Polyamine in [15] was found to be 0%; in [16] it was 18%; in assay [17], 47%; in [19], 40%; in assay [21], 65%; in [22] it was 0%. Further, the IC50 in assay [2] amounted to 300 nM; in assay [5], 80 nM. Further, the Activity in [4] was found to be 37%; in [18] it was 0.27; in assay [20], 5%; in [11], 370%; in [23] it was 0.64. The affinity in assay [6], expressed as Ki, was 8000 nM.

As to `CCNCCCCNCCCCNCCCCNC(C)(C)C`, the Polyamine in [1] worked out at 10%; in assay [24], 133%; in assay [25], 68%; in [26], 78%; in [7], 0%; in assay [27], 96%. The Polyamine in assay [28] is given as 75%; in assay [29] it was 63%; in assay [30], 77%. Also, the IC50 worked out at 400 nM in assay [2] and 30 nM in [5]. For the same molecule, the Activity in assay [4] amounted to 81%; in assay [20] it was 79%. Moreover, in [6], the Ki came to 3000 nM.

Source of the values: ChEMBL document CHEMBL1127367, “Antiproliferative properties of polyamine analogues: a structure-activity study” (J Med Chem, 1994).
